Laboratory results reported in publication PMC3662472 (Basic research in cardiology, 2012).
“Also recorded” adds a separate entry of the source. Like-named read-outs stand apart in the source and are kept apart here. Ends that are not written are not given here.

Columns and labels:
[1] = system: Cx43 hemichannels (cultured pig ventricular cardiomyocytes); assay type: cell-based; settings: Vm +70 mV, siCx43 n = 9, siCx43scr n = 6, MOCK n = 3, ***P < 0.001 siCx43 versus MOCK and siCx43scr
[2] = system: porcine Cx43 gene gja1 / Cx43 expression; assay: Cx43 expression; assay type: cell-based; settings: cultured pig ventricular cardiomyocytes
[3] = system: Panx1 HCs; settings: 20 μM; ref [6]; cited from earlier work
[4] = biological target: Cx43 hemichannels (HeLa-Cx43 cells) (Mus musculus, UniProt P23242); assay type: cell-based; settings: for Qm (% normalized to average before peptide addition), time course: repeated Vm steps to +70 mV, n = 3; for Qm versus control / HC-mediated unitary events: concentration not given; for Qm versus control: Vm +70 mV (30 s); for Qm at steady state (reduction to, % of value before peptide): n = 5
Cx43 hemichannels (HeLa-Cx43 cells), sequence (P23242 whole entry): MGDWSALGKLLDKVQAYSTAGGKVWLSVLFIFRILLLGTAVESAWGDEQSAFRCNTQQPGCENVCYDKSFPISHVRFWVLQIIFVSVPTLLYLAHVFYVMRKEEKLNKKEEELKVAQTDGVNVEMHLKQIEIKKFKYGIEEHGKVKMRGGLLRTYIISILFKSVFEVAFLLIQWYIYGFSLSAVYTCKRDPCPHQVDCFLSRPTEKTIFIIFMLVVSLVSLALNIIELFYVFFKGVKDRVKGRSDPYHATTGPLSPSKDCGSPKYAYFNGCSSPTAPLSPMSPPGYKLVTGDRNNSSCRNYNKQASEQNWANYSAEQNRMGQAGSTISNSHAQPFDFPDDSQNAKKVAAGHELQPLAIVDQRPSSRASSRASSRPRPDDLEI
In short: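 HeLa cells stably express mouse Cx43 from a CMV vector and are kept in DMEM with 20 % FBS, 2 mM glutamine and 1 μg/mL puromycin. In whole-cell clamp (1–3 MΩ pipettes, pH 7.2, 50 nM Ca2+, 1 kHz filter), peptide is pre-incubated 30 min or added during recording. Qm is integrated unitary current over each step, normalized to pre-peptide or […] control. Mean ± SEM, ANOVA/Bonferroni or t test.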

[5] = system: Cx43 hemichannels (pig ventricular cardiomyocytes); assay: Unitary hemichannel currents in isolated pig left ventricular cardiomyocytes; assay type: cell-based; settings: Vm −70 to +80 mV
[6] = scrambled peptide, Vm +70 mV, HeLa-Cx43

Question: Which “Cx43 HC unitary current activity (Qm)” value [1] does the source give for 5′-AGAGAUACGAACAAGAGAG-3′ [siCx43^scr] here?
Answer: The value was “no effect”.

Question: And the “effect on Cx43 expression” value ([2]; scrambled siRNA)?
Answer: The value was “no effect”.

Question: Which “Cx43 HC unitary current activity (Qm)” value ([1]; listed as siRNA directed against Cx43) does the source give for 5′-GAAAGAGGAGGAACUCAAA-dTdT-3′ [siCx43] here?
Answer: Its value is “significantly inhibited”.

Question: And the “Cx43 expression, % of control (MOCK)” value ([2]; *P < 0.05 versus siCx43scr and MOCK)?
Answer: The value was 50%.

Question: What about the Cx43 expression knockdown ([2]; siRNA 24 h) of the same compound?
Answer: The Cx43 expression knockdown was ~ 50%.

Question: Which results are given for `CC1(C)[C@@H](OC(=O)CCC(=O)O)CC[C@]2(C)[C@H]3C(=O)C=C4[C@@H]5C[C@@](C)(C(=O)O)CC[C@]5(C)CC[C@@]4(C)[C@]3(C)CC[C@@H]12` [carbenoxolone]?
Answer: block of Panx1 HCs [3]: known to block Panx1 HCs; unitary current activity ([4]; 100 μM, Vm = +70 mV, HeLa-Cx43): rapidly disappeared; unitary current events in cardiomyocytes ([5]; 20 μM): not influenced; also recorded: not affected; unitary current events in cardiomyocytes ([5]; 20 μM, listed as Carbenoxolone): no effect; unitary current events in cardiomyocytes ([5]; 100 μM): acted inhibitory; also recorded: clearly inhibited the currents

Question: Which “inhibition of Qm at 1 mM” value ([4]; 1 mM, Vm +70 mV, HeLa-Cx43) does the source give for PSFDSRHCIVKYV [SGap26] here?
Answer: The value was “strong inhibition”.

Question: What about the “inhibitory effect on Qm over concentration range” value ([4]; concentration range at which Gap26 displayed inhibition) of the same compound?
Answer: Its value is “did not exhibit inhibitory effects”.

Question: And the “Qm (% normalized to average before peptide addition), time course” value [4]?
Answer: The value was “around 100%”.

Question: And the Qm versus control ([4]; scrambled peptide, HeLa-Cx43)?
Answer: Its Qm versus control is “not different from control”.

Question: And the HC-mediated unitary events [4, 6]?
Answer: The HC-mediated unitary events was “did not reveal any inhibition”.

Question: And the “Qm decay over time” value ([4]; time course, Vm steps to +70 mV, scrambled peptide)?
Answer: Its value is “did not cause any Qm decay”.

Question: Which IC50 [4] does the source give for SRPTEKTIFII [Gap27, SRPTEKTIFII] here?
Answer: Its IC50 is about 161 µM.

Question: What about the “Qm at steady state (reduction to, % of value before peptide)” value ([4]; 300 μM, Vm steps to +70 mV, **P < 0.01 versus SGap27) of the same compound?
Answer: The value was ~ 15%.

Question: Which results are given for TFEPIRISITK [SGap27]?
Answer: effect on Qm versus concentration ([4]; concentration dependence, Vm +70 mV, HeLa-Cx43): did not affect Qm unless it was applied at 1 mM concentration; Qm (% normalized to average before peptide addition), time course [4]: around 100%; Qm versus control ([4]; scrambled peptide, HeLa-Cx43): not different from control; HC-mediated unitary events [4, 6]: did not reveal any inhibition

Question: Which IC50 [4] does the source give for VCYDKSFPISHVR [Gap26, VCYDKSFPISHVR] here?
Answer: Its IC50 is about 81 µM.

Question: What about the “Qm at steady state (reduction to, % of value before peptide)” value ([4]; 250 μM, Vm steps −30 to +70 mV, *P < 0.05 versus SGap26) of the same compound?
Answer: Its value is ~ 35%.
